PolyA inh: blocks polyadenylation in yeast reporter cells; activity score, % at 12 µM; actives 0.02% (n = 300,000); S. cerevisiae SKY197-pL101 polyadenylation reporter, beta-gal luminescence; efflux-impaired pdr1/pdr3 knockout yeast; score 100 = 6 SD above DMSO;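 active means lowest replicate activity score at least 50, where 100 means six control SD above control mean; inconclusive means lowest score under 50 but half or more replicates reach 50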;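 further: yeast exposed to compound for 9 h at 30 °C; higher score means more reporter readthrough which indicates perturbed polyadenylation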
IMP-1 inh: inhibitors of Pseudomonas aeruginosa IMP-1 metallo-beta-lactamase | actives 0.45% (n = 290,000) | purified IMP-1, nitrocefin hydrolysis, epi-absorbance fluorescence | inhibition, % at 5.6 µM;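 active means inhibition above the mean plus 3 SD of all compounds in the same screening run, cut at about 4.5% in these data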;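 further: 0% = IMP-1 with DMSO and 100% = DMSO wells lacking enzyme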
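Assay system: purified IMP-1; Quantity: IMP-1 0.2 nM before substrate addition; Medium: HEPES buffer pH 7.1 with ZnSO4 and Brij 35; Incubation: 15 min enzyme–compound preincubation, then 25 min nitrocefin reaction, 25 °C; Signal: fluorescence quenching readout, ex 480/em 530 nm; Controls: DMSO with and without IMP-1; Repeats: singlicate testing.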
Neddyl block: inhibitors of human cullin neddylation. calls only at 25 µM. AID 651699. P61081+Q13564. actives 0.58% (n = 360,000). TR-FRET cullin neddylation, biochemical; in the data active means inhibition above about 36%
procasp3 activ: activators of human procaspase-3; recombinant procaspase-3 D3A, Ac-DEVD-pNA absorbance 405 nm; activation, % at 8.5 µM; actives 0.11% (n = 330,000); AID 463141;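 active means activation above the mean of all tested compounds plus 3 SD, cut at about 21% in these data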;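 further: 0% = DMSO alone and 100% = DMSO wells spiked with extra 5 µM PC-3 D3A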
Target sequence (P42574 whole entry D9A/D28A/D175A): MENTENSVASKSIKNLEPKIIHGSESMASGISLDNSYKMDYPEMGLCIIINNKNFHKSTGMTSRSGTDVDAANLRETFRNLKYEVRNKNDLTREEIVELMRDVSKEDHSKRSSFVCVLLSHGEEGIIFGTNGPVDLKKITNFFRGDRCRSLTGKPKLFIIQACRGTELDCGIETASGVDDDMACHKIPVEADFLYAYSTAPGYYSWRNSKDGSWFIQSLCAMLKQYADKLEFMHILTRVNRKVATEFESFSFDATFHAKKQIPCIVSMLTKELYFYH
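Assay system – Procaspase-3 D3A mutant, all three cleavage aspartates alanine · Controls – DMSO-only low control, 5 µM PC-3 D3A high control · Schedule – 1 h compound preincubation, 2 h substrate hydrolysis at 25 °C · Signal – 405 nm absorbance of p-nitroaniline, reads at 0 and 120 min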
proCasp7 act: counter-screen for procaspase-3 activators: activators of human procaspase-7 | P55210 | recombinant procaspase-7, Ac-DEVD-pNA absorbance 405 nm; D23A/D198A/D206A triple mutant, cannot self-cleave; scale: DMSO 0, 5 µM enzyme 100 | activation, % at 8.5 µM | actives 0.093% (n = 330,000);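 active means percent activation above the screen-wide mean plus 3 SD, cut at about 25% in these data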
Target sequence (P55210 whole entry D23A/D198A/D206A): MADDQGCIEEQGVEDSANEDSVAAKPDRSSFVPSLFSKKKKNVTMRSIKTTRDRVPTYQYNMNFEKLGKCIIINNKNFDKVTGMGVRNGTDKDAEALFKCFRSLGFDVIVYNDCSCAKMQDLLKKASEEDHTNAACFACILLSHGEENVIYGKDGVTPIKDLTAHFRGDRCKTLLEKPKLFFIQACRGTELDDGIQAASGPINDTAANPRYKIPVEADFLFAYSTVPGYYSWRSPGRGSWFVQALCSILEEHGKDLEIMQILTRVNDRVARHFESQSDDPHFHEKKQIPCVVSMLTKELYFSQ
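Detection: p-Nitroaniline absorbance at 405 nm, read at 0 and 120 min; system: Uncleavable procaspase-7 mutant enzyme; evaluation: % activation from two-timepoint absorbance difference, scaled to controls; times: 1 h enzyme–compound preincubation and 2 h substrate reaction, both 25 °C; buffer or medium: Zinc-free HEPES pH 7.4 with 300 mM NaCl, 0.01% Triton X-100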
VIM-2 inhibitor: inhibitors of Pseudomonas aeruginosa VIM-2 metallo-beta-lactamase. actives 0.89% (n = 290,000). AID 1527. inhibition, % at 5.6 µM. purified VIM-2, nitrocefin hydrolysis, epi-absorbance fluorescence;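 active means inhibition above the mean of all tested compounds plus 3 SD, cutoff set per screening run, cut at about 7.5% in these data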;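 further: red hydrolysis product quenches plate fluorescence so inhibitors raise well fluorescence; 0% = enzyme with DMSO and 100% = DMSO without enzyme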
Active calls of the source: *; i = inactive; u = inconclusive; x = no result given; + = active, no number; ! = repeats disagree. In the library only some 1.7% were active in any assay of this set; here they are far more common.

SMILES	PolyA inh	IMP-1 inh	Neddyl block	procasp3 activ	proCasp7 act	VIM-2 inhibitor
COC(=O)c1ccccc1NC(=O)CSc1ccc(C)cc1	3	-2	i	3	-4	-1
O=C(OCC(=O)c1ccc[nH]1)c1ccc(Cl)nc1	27	x	i	2	3	x
S=c1[nH]nc(-c2cc(-c3ccccc3)n[nH]2)n1/N=C/c1ccccc1	12	-2	i	-3	-7	-3
COc1ccc(/C=N/NC(=O)c2[nH]c3ccc(Cl)cc3c2-c2ccccc2)c(C(=O)O)c1OC	-7	-1	+	-11	-9	-2
c1ccc2c(Nc3ccc4c(c3)OCCO4)c3c(nc2c1)CCC3	7	-2	i	-5	-5	8.2*
C/C(=N\NC(=O)c1ccc(NS(=O)(=O)c2cccs2)cc1)c1ccc(O)cc1O	9	-2	+	-40	-24	-2
Cc1cc(NC(=O)C2C3C(=O)N(CC4CCCO4)C(C(=O)NCc4ccccc4)C34C=CC2(C)O4)no1 (stereo unspecified)	-2	5.0*	i	0	9	-3
O=C(O)C/C(=C\c1cc2c(cc1Br)OCO2)c1nc2ccccc2s1	-25	-4	i	-9	-13	8.8*
CSc1sc(-c2ccnc(SCC(=O)C(C)(C)C)n2)c2c1C(=O)CC(C)(C)C2	-9	14*	i	-6	-1	4
Cc1ccc(NC(=O)CSc2nc3ccccc3c(=O)n2CCCC(=O)N2CCCC2)cc1	-1	10*	i	4	4	1
O=C(N/N=C/c1ccc(Br)s1)c1ccco1	5	-2	i	0	4	-1
COc1ccc2oc(C(=O)OCC(=O)N(C)c3ccccc3)c(C)c2c1	21	x	+	-7	3	x
COc1cc2[nH]c(=O)n(CCC(=O)N3CCC(N4CCCCC4)CC3)c(=O)c2cc1OC	-9	-2	i	-2	-2	7.8*
COc1ccccc1-n1c(CNC(=O)c2cccc([N+](=O)[O-])c2C)n[nH]c1=S	-1	-2	i	-4	-12	-1
COc1ccc2oc(C(=O)OCC(=O)N3CCC(C)CC3)c(C)c2c1	3	-3	x	7	6	-1
COc1ccc(CNc2nc3ccccc3n2C)c(OC)c1	-1	-4	i	2	3	-5
O=C(CN1C(=O)C2CC=CCC2C1=O)OCc1cc(=O)n2cc(Br)ccc2n1 (stereo unspecified)	-5	-2	i	-7	4	-3
COc1ccc(NC(=S)N/N=C/c2cccn2Cc2ccc(F)cc2Cl)cc1	x	-2	i	-4	10	1
CC1CCN(c2ccccc2NC(=S)NC(=O)C(C)(C)C)CC1	-51	6.3*	i	1	-1	0
CCN(CC)CCNC(=O)c1cn(CCOC)c(=O)c2c1c1ccccc1n2C	1	-2	i	5	10	3
COc1ccc(C(CNC(=O)c2oc3ccc(OC)cc3c2C)N2CCCC2)cc1 (stereo unspecified)	-16	x	+	0	2	x
O=C(CCCN1C(=O)[C@H]2CC=CC[C@H]2C1=O)NCc1nc(-c2ccc(Cl)cc2)no1	-4	-1	i	1	-4	-3
OCC1OC(n2cnc3c(NCc4ccccc4O)ncnc32)C(O)C1O (stereo unspecified)	x	x	+	x	x	x
CCOC(=O)c1c(CN2CCN(C)CC2)n(C)c2cc(Br)c(OC)cc12	9	-1	i	1	5	7
O=S(=O)(CC(CN1CCCCC1)N1CCCCC1)c1ccccc1 (stereo unspecified)	4	-3	i	6	3	0
SMILES	PolyA inh	IMP-1 inh	Neddyl block	procasp3 activ	proCasp7 act	VIM-2 inhibitor
COc1cc(NC(=O)Nc2ccccc2OC)c(OC)cc1NC(=O)CN1CCCCC1	10	4.7*	i	-6	8	-1
CCOc1ccc2oc(C(=O)NCc3ccccc3CN3CCCC3)c(C)c2c1	x	x	+	4	2	x
O=C(CC(=O)Nc1ccccc1F)Nc1ccccc1F	-15	-1	i	7	-1	0
N#C/C(=C\C=C\c1ccccc1)C(=O)N1CCCC1	10	-2	i	1	4	-5
COc1cccc(C2NC(=O)c3ccccc3O2)c1OC (stereo unspecified)	-3	-2	i	0	0	-2
COc1cccc(-c2nc(N3CCN(C)CC3)c3ccccc3n2)c1O	-14	-2	i	7	8	10*
CC(C)Cc1nc(N2CCCCC2)c(C#N)c2c1CCC2	-18	-3	+	3	4	-4
O=C(CCn1cnc(-c2ccccc2)c1-c1ccccc1)N/N=C/c1ccccc1O	-4	0	+	-18	-21	-2
CCOc1ccc(NC(=O)NNC(=O)c2ccc3ccccc3c2O)cc1	1	-1	i	-2	-7	0
Cc1cc(N2C(=O)C(O)=C(C(=O)c3cc4ccccc4o3)C2c2cccc(Br)c2)no1 (stereo unspecified)	-9	0	i	-13	-16	-3
CC(C)Cn1nc(NC(=O)c2ccco2)c2cc3ccccc3nc21	-37	-2	+	-6	-3	-2
c1ccc2c(c1)nc(NCCN1CCOCC1)c1nncn12	7	2	i	-3	-4	-2
COc1ccccc1CNC(=O)N1CCN(c2ccccc2C)CC1	6	52*	i	2	-4	1
OCc1c[nH]c2ccccc12	x	x	i	4	-8	x
Cc1cc(C)c2c(CN3CCN(Cc4ccccc4)CC3)cc(=O)oc2c1C	-21	-1	i	6	16	9.8*
Cc1ccc(C(=O)N/C(=C/c2ccc(-c3cc(C(F)(F)F)ccc3Cl)o2)C(=O)NCc2cccnc2)cc1	1	-1	+	4	8	0
CCCc1cc(=O)oc2cc(OCC(=O)NCc3cccs3)ccc12	-4	-4	i	6	6	-2
Cc1ccc2c(c1)c1ccc3c(c1n2C)C(=O)C=CC3=O	x	-1	x	x	x	12*
Cc1ccc(S(=O)(=O)N2CCC(C(=O)NNC(=O)c3ccccc3O)CC2)cc1C	8	x	i	7	1	x
